The text below walks through data of paper PMC3580954 (Biopolymers, 2013).

Read-outs that look alike come from different tables or passages of the source. Residues, ends and D or L forms follow the SMILES beside them. No end group written: not given here.

The target in one assay is T1, wt hPrRP receptor (Homo sapiens, UniProt P49683).
T1 sequence (P49683 1-370): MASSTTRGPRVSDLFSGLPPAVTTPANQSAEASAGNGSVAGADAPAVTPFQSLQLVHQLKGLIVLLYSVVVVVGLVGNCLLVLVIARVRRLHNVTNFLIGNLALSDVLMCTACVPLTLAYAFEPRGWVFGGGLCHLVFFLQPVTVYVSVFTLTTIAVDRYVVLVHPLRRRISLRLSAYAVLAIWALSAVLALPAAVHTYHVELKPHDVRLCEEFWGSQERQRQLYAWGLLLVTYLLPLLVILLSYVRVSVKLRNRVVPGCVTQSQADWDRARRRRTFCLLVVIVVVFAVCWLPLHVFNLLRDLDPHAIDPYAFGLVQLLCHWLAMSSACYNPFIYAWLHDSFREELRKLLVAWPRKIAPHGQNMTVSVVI
The assay is described as follows: Signal transduction. The format is cell-based. The note with it: SD. In short, it runs like this:
(§1)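 COS-7 cells were transiently transfected with 0.4 µg plasmid of human PrRP receptor or its site-directed mutant, C-terminally fused to EYFP. One day after transfection and 16 h before stimulation, cells were labelled with 2 µCi/mL [³H]myo-inositol. They were then stimulated with increasing peptide concentrations for 1 h at 37°C in DMEM with 10 mM LiCl, and lysed in 0.1 M NaOH. IP was separated by anion exchange and counted by scintillation. EC50 came from concentration-response curves; runs were in duplicate, repeated ≥2 times.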

The target in the next assay is T2, wt PrRP receptor (Homo sapiens, UniProt P49683).
T2 sequence (P49683 1-370): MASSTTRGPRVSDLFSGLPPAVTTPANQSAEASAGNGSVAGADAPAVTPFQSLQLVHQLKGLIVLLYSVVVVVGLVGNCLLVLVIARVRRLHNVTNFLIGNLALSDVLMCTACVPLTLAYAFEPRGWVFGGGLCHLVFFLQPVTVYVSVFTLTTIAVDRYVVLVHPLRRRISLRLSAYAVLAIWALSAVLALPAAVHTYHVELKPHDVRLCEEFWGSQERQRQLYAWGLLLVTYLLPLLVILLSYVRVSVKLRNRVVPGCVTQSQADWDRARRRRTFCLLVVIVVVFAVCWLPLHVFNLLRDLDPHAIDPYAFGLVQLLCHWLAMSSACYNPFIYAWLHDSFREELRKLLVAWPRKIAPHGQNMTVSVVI
Nature of the assay: Radioligand displacement. The format is binding. The procedure, abridged: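 COS-7 cells (1.5 × 10⁶ seeded) were transiently transfected at 60–70% confluency with 4 µg of EYFP-fused human PrRP receptor DNA. About 24 h later, competition binding was run on intact cells against 1 nM N[propionyl³H]hPrRP20. IC50 came from a one-site competition fit, with triplicates.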

The next assay addresses T3, W^2.71A PrRP receptor (Homo sapiens, UniProt P49683, W127A).
T3 sequence (P49683 1-370 W127A): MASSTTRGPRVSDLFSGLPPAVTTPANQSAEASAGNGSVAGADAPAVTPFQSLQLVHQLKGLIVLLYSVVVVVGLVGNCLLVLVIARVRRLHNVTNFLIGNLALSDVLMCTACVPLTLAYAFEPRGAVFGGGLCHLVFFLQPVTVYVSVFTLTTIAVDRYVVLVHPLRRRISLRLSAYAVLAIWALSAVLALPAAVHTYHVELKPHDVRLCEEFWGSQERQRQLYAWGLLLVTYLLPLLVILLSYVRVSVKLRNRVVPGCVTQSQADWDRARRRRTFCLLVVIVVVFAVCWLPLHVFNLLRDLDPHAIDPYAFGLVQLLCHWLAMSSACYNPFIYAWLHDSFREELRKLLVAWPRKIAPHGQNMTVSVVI
Nature of the assay: IP accumulation assay, W^2.71A receptor mutant. Type of assay: cell-based. The following applies: SD. In short, it runs like this:
as §1

In a further assay the target is T4, Y^2.64A PrRP receptor (Homo sapiens, UniProt P49683, Y120A).
T4 sequence (P49683 1-370 Y120A): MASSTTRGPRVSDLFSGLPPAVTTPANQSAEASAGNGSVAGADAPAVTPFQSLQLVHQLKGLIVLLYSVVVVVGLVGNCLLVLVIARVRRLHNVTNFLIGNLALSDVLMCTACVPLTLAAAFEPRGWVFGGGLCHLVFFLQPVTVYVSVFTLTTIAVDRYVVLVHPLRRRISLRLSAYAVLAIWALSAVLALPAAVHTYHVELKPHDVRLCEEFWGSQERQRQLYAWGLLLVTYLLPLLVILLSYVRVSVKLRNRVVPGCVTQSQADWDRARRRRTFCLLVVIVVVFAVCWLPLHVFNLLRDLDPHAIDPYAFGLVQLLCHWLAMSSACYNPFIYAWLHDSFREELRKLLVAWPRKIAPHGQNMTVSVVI
Nature of the assay: IP accumulation assay, Y^2.64A receptor mutant. Type of assay: cell-based. The note with it: SD. The procedure, abridged:
as §1

Assay [1] concerns the target T5, PrRP receptor (GPR10) (Homo sapiens, UniProt P49683).
T5 chain: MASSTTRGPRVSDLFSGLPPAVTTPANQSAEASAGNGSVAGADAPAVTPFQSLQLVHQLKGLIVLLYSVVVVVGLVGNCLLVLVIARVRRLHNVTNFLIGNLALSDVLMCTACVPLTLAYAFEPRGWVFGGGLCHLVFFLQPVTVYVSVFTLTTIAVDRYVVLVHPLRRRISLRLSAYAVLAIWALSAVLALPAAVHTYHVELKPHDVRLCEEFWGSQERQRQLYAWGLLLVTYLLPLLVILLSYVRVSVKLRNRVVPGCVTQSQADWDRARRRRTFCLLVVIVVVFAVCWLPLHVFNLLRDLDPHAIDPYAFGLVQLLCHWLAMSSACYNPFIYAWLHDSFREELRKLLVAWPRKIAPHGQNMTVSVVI
Nature of the assay: radioligand displacement on transfected COS-7 cells. For orientation: In a radioligand displacement assay an active substance lowers the binding of a labelled ligand.

In assay [2] the target is T5, PrRP receptor (GPR10). The assay is described as follows: radioligand binding on transfected COS-7 cells.

For the molecule `CC[C@H](C)[C@H](NC(=O)CNC(=O)[C@H](CCCNC(=N)N)NC(=O)[C@H](CO)NC(=O)[C@H](C)NC(=O)[C@H](Cc1ccc(O)cc1)NC(=O)[C@H](Cc1c[nH]c2ccccc12)NC(=O)[C@H](C)NC(=O)[C@@H]1CCCN1C(=O)[C@H](CC(N)=O)NC(=O)[C@@H](NC(=O)[C@H](CC(=O)O)NC(=O)[C@@H]1CCCN1C(=O)[C@@H](N)[C@@H](C)O)[C@@H](C)CC)C(=O)N[C@@H](C)C(=O)N1CCC[C@H]1C(=O)N[C@H](C(=O)NCC(=O)N[C@@H](CCCNC(=N)N)C(=O)N[C@@H](Cc1ccccc1)C(N)=O)C(C)C` [A^15PrRP20] (H-TPDINPAWYASRGIAPVGRF-NH2), the EC50 (usually the concentration at which the effect is half-maximal) on wt hPrRP receptor turned out to be 49 ± 12 nM. In addition, the IC50 – broadly, the midpoint of a concentration-inhibition curve – on wt PrRP receptor (SD) was 882 ± 376 nM. In turn, `CC[C@H](C)[C@H](NC(=O)CNC(=O)[C@H](CCCNC(=N)N)NC(=O)[C@H](CO)NC(=O)[C@H](C)NC(=O)[C@H](Cc1ccc(O)cc1)NC(=O)[C@H](Cc1c[nH]c2ccccc12)NC(=O)[C@H](C)NC(=O)[C@@H]1CCCN1C(=O)[C@H](CC(N)=O)NC(=O)[C@@H](NC(=O)[C@H](CC(=O)O)NC(=O)[C@@H]1CCCN1C(=O)[C@@H](N)[C@@H](C)O)[C@@H](C)CC)C(=O)N[C@@H](CCCNC(=N)N)C(=O)N1CCC[C@H]1C(=O)N[C@H](C(=O)NCC(=O)N[C@@H](C)C(=O)N[C@@H](Cc1ccccc1)C(N)=O)C(C)C` [A^19PrRP20] (H-TPDINPAWYASRGIRPVGAF-NH2) registered an EC50 on wt hPrRP receptor of 1200 ± 231 nM. The IC50 at wt PrRP receptor was greater than 10000 nM. At wt hPrRP receptor, `CC[C@H](C)[C@H](NC(=O)CNC(=O)[C@H](CCCNC(=N)N)NC(=O)[C@H](CO)NC(=O)[C@H](C)NC(=O)[C@H](Cc1ccc(O)cc1)NC(=O)[C@H](Cc1c[nH]c2ccccc12)NC(=O)[C@H](C)NC(=O)[C@@H]1CCCN1C(=O)[C@H](CC(N)=O)NC(=O)[C@@H](NC(=O)[C@H](CC(=O)O)NC(=O)[C@@H]1CCCN1C(=O)[C@@H](N)[C@@H](C)O)[C@@H](C)CC)C(=O)N[C@@H](CCCNC(=N)N)C(=O)N1CCC[C@H]1C(=O)N[C@H](C(=O)NCC(=O)N[C@@H](CCCNC(=N)N)C(=O)N[C@@H](C)C(N)=O)C(C)C` [A^20PrRP20] (H-TPDINPAWYASRGIRPVGRA-NH2) returned an EC50 of 20 ± 5 nM. Besides, the IC50 on wt PrRP receptor (SD) was 870 ± 288 nM.

On wt hPrRP receptor, `CC[C@H](C)[C@H](N)C(=O)N[C@@H](CC(N)=O)C(=O)N1CCC[C@H]1C(=O)N[C@@H](C)C(=O)N[C@@H](Cc1c[nH]c2ccccc12)C(=O)N[C@@H](Cc1ccc(O)cc1)C(=O)N[C@@H](C)C(=O)N[C@@H](CO)C(=O)N[C@@H](CCCNC(=N)N)C(=O)NCC(=O)N[C@H](C(=O)N[C@@H](CCCNC(=N)N)C(=O)N1CCC[C@H]1C(=O)N[C@H](C(=O)NCC(=O)N[C@@H](CCCNC(=N)N)C(=O)N[C@@H](Cc1ccccc1)C(N)=O)C(C)C)[C@@H](C)CC` [PrRP4-20] (H-INPAWYASRGIRPVGRF-NH2) yielded an EC50 of 1 ± 0.2 nM. As for `CC[C@H](C)[C@H](NC(=O)CNC(=O)[C@H](CCCNC(=N)N)NC(=O)[C@H](CO)NC(=O)[C@H](C)NC(=O)[C@H](Cc1ccc(O)cc1)NC(=O)[C@@H](N)Cc1c[nH]c2ccccc12)C(=O)N[C@@H](CCCNC(=N)N)C(=O)N1CCC[C@H]1C(=O)N[C@H](C(=O)NCC(=O)N[C@@H](CCCNC(=N)N)C(=O)N[C@@H](Cc1ccccc1)C(N)=O)C(C)C` [PrRP8-20] (H-WYASRGIRPVGRF-NH2), the EC50 on W^2.71A PrRP receptor is 2120 ± 390 nM; on wt hPrRP receptor, 2.3 ± 0.5 nM; on Y^2.64A PrRP receptor it was 434 ± 96 nM. At wt hPrRP receptor, `CC[C@H](C)[C@H](N)C(=O)N[C@@H](CCCNC(=N)N)C(=O)N1CCC[C@H]1C(=O)N[C@H](C(=O)NCC(=O)N[C@@H](CCCNC(=N)N)C(=O)N[C@@H](Cc1ccccc1)C(N)=O)C(C)C` [PrRP14-20] (H-IRPVGRF-NH2) displayed an EC50 of 14 ± 2 nM.

B1: PrRP8-20 (peptide)
chain: WYASRGIRPVGRF-NH2
For the molecule B1, the IC50 in the assay with PrRP receptor (GPR10) [1] is 7 nM.

B2: PrRP20 (peptide)
chain: TPDINPAWYASRGIRPVGRF-NH2
Consider B2, for which the IC50 with PrRP receptor (GPR10) [1] was determined as 4.1 nM.

B3: PrRP20 (peptide)
chain: {(3H)propionyl}-TPDINPAWYASRGIRPVGRF-NH2
With B3, the Kd (commonly a measure of binding affinity in units of concentration) with PrRP receptor (GPR10) [2] turned out to be 0.58 nM.

B4: PrRP14-20 (peptide)
chain: IRPVGRF-NH2
Consider B4, for which the IC50 with PrRP receptor (GPR10) [1] turned out to be 430 nM. This counts as sub-micromolar.

B5: PrRP4-20 (peptide)
chain: INPAWYASRGIRPVGRF-NH2
In the case of B5, the IC50 with PrRP receptor (GPR10) [1] was 1.2 nM.
